# Published values pooled from the literature.
# Read-out: cell growth or viability
SMILES,cell line,method,tested at,time,quantity,value
CN(C)CCNC(=O)c1ccc(-c2nc3ccc4[nH]ncc4c3c3c2CCCCC3)c(F)c1,HCC827,,,72 h,GI50,0.985 µM
C[C@H](Nc1ccc2c(c1)OCCn1cc(N3C(=O)OC[C@H]3C(F)F)nc1-2)C(N)=O,BFTC-909,ATP luminescence,,5 days,EC50,0.342 µM
CN(C)CCNC(=O)c1ccc(-c2nc3ccc4[nH]ncc4c3c3c2CCCC3)cc1,HCC827,,,72 h,GI50,1.04 µM
CCCCn1cnc2ccc(-c3ccc(NC(=O)NCCC)nc3)cc2c1=O,HCC827,CCK-8,,72 h,IC50,> 10 µM
Cc1nc(Nc2ncc(C(=O)Nc3c(C)cccc3Cl)s2)cc(N2CC[C@H](O)C2)n1,KU812,ATP luminescence,10 µM,72 h,inhibition,97%
CCCn1cnc2ccc(-c3ccc(NC(=O)CC4CCC4)nc3)cc2c1=O,HCC827,CCK-8,,72 h,IC50,1.21 µM
Cc1nc(NC(=O)N2CCC[C@H]2C(N)=O)sc1-c1ccnc(C(C)(C)C(F)(F)F)c1,BFTC-909,ATP luminescence,,5 days,EC50,5.56 µM
CN(C)CCNC(=O)c1ccc(-c2nc3ccc4[nH]ncc4c3c3c2CCCCC3)cc1,HCC827,,,72 h,GI50,3.04 µM
CCCCn1cnc2ccc(-c3ccc(NC(=O)Nc4ccc(C(F)(F)F)cc4)nc3)cc2c1=O,HCC827,CCK-8,,72 h,IC50,> 10 µM
